Compounds with a hit are over-represented: about 3.9% of the library has one in this group of screens.
697 NFkB inh: inhibitors of PMA/ionomycin-induced NF-kB reporter, 697 cells, primary screen, B-cell NF-kB inhibitor project, cell-based, luminescence, uHTS. AID 435022, 2010. 697 B-cell NF-kB luciferase reporter, 16 h. inhibition, % at 4 µM. hit rate 0.33% among 330,000; in the data active = inhibition above about 35%
Gli-Sufu antag: Gli-Sufu pathway antagonists, primary screen, luciferase luminescence, Sufu-KO-LIGHT cells, uHTS. Sufu-KO-LIGHT fibroblasts, Gli luciferase reporter luminescence. inhibition, % at 5 µM. hit rate 0.74% among 340,000. AID 588413, 2011;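 active = inhibition above about 55%, limit read from the data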;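 note: 0% = DMSO-treated cells and 100% = wells with medium but no cells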
CHOP inh: inhibitors of CHOP promoter induction, primary screen, cell-based, unfolded protein response, luciferase reporter. CHO-K1 CHOP-promoter luciferase, tunicamycin-induced, 15-18 h. inhibition, % at 10 µM. hit rate 3.8% among 220,000;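 active = compounds that reduced the stress-induced luciferase reporter signal by more than about 70% of percent inhibition, limit read from the data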;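 note: 0% = tunicamycin plus vehicle and 100% = wells without tunicamycin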
UPR CHOP act: activators of apoptotic CHOP UPR arm, primary screen, cell-based, CHO-CHOP luciferase reporter, luminescence, uHTS; AID 449763, 2010; activation, % at 10 µM; UPR activation; percent of tunicamycin response over DMSO baseline; hit rate 0.34% among 330,000;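 active = at 10 µM dose, activation of 40% or more, normalized to positive control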;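 note: 100% = tunicamycin at 10 µg/mL and 0% = DMSO alone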
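Test system: CHO-CHOP cells, stable luciferase reporter of PERK-eIF2a-CHOP signalling | Quantity: 500 CHO-CHOP cells per well | Buffer or medium: F12 plus 10% serum | Compound dosing: 10 µM single point, 0.5% DMSO | Schedule: 6 h compound treatment, 37 °C | Signal: Luciferase luminescence | Control set: Tunicamycin high control, DMSO low control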
UPR XBP1 act: activators of adaptive XBP1 UPR arm, primary screen, cell-based, CHO-XBP1 luciferase reporter, luminescence, uHTS; activation, % at 20 µM; hit rate 0.33% among 330,000; IRE1-XBP1 UPR activation; percent of tunicamycin response, DMSO as zero; AID 463104, 2010;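 active = versus positive control, 20 µM dose yields 30% or more activation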;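 note: 100% = tunicamycin at 10 µg/mL and 0% = DMSO only wells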
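Material: CHO-XBP1 cells stably carrying IRE1-XBP1-driven luciferase reporter / Amount: 1000 cells per well / Compound: 20 µM, 1% DMSO / Times: 6 h treatment, 37 °C / Detection: luciferase luminescence / Measure: % activation of reporter signal versus tunicamycin and DMSO controls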
Jurkat NFkB inh: inhibitors of induced NF-kB luciferase reporter, primary screen, TCR NF-kB activation inhibitor project, cell-based, luminescence, uHTS; Jurkat, PMA/ionomycin-induced NF-kB luciferase reporter; hit rate 0.53% among 330,000; inhibition, % at 4 µM; in the data active = inhibition above about 50%
The depositor's hits bear a star.

Screening CSc1ccc(/C=C/C(=O)N2CCN(c3ccccn3)CC2)cc1 returned 697 NFkB inh 11, Gli-Sufu antag 1, UPR CHOP act 0, UPR XBP1 act -4 and Jurkat NFkB inh -5.
For Cc1ccccc1CSCCNC(=O)COc1ccc(Cl)cc1 the results were 697 NFkB inh 20, Gli-Sufu antag 9, CHOP inh 75*, UPR CHOP act 0, UPR XBP1 act -3 and Jurkat NFkB inh 2.
Screening CCOc1nc(CC(C)C)c2c(c1C#N)CC(C)(C)OC2 returned 697 NFkB inh 16, Gli-Sufu antag 7, CHOP inh 74*, UPR CHOP act 1, UPR XBP1 act -2 and Jurkat NFkB inh 4.
CCOc1ccc(Cn2nnc(C(=O)Nc3cc(C)cc(C)c3)c2N)cc1 was read as 697 NFkB inh 1, Gli-Sufu antag -6, CHOP inh 75*, UPR CHOP act 1, UPR XBP1 act 0 and Jurkat NFkB inh 16.
`CCOc1ccccc1C(=O)NCC(=O)NCC(c1ccco1)N1CCCCC1` (centres undefined) gave 697 NFkB inh -5, Gli-Sufu antag 10, UPR CHOP act 0, UPR XBP1 act 0 and Jurkat NFkB inh 4.
`Cc1ccc(N2CCN(C(=O)c3ccccc3F)CC2)c(C)c1` gave 697 NFkB inh 0, Gli-Sufu antag 1, CHOP inh 93*, UPR CHOP act 0, UPR XBP1 act 1 and Jurkat NFkB inh 5.
For Cc1cccc(S(=O)(=O)Nc2ccc(-c3cn4ccccc4n3)cc2)c1 the results were 697 NFkB inh 12, Gli-Sufu antag -18, CHOP inh 21, UPR CHOP act 0, UPR XBP1 act -3 and Jurkat NFkB inh -22.
Screening COc1cc2c(cc1OC)CN(C1CCC(C(C)(C)C)CC1)CC2 (centres undefined) returned Gli-Sufu antag 18.
For CCn1cc(/C=C/c2cc[n+](C)cc2)c2ccccc21 the results were Gli-Sufu antag 58*.
`COc1cccc(C2C3=C(N=c4s/c(=C\c5ccccc5O)c(=O)n42)c2ccccc2CC3)c1OC` (centres undefined) gave 697 NFkB inh -20, CHOP inh 22, UPR CHOP act 105*, UPR XBP1 act 52* and Jurkat NFkB inh -15.
For Cc1ccc(Sc2nc3c(c(=O)[nH]c(=O)n3C)n2CCc2ccccc2)cc1 the results were 697 NFkB inh 14, Gli-Sufu antag 7, CHOP inh 95*, UPR CHOP act 2, UPR XBP1 act 0 and Jurkat NFkB inh 2.
`CCOC(=O)C1=C(N)OC2=C(C(=O)CC(C)(C)C2)C1c1ccoc1` (centres undefined) gave 697 NFkB inh 19, Gli-Sufu antag 3, CHOP inh 9, UPR CHOP act 1, UPR XBP1 act -2 and Jurkat NFkB inh 6.
For CCOc1ccc(-n2c(SCC(=O)Nc3ccc4c(c3)OCO4)nc3c(c2=O)SCC3)cc1 the results were Gli-Sufu antag 20.
For Cc1cc(O)c(-c2cc(C(=O)Nc3ccc(S(=O)(=O)N4CCOCC4)cc3)[nH]n2)cc1C the results were 697 NFkB inh -24, Gli-Sufu antag 8, CHOP inh 87*, UPR CHOP act 4, UPR XBP1 act 3 and Jurkat NFkB inh -9.
`NS(=O)(=O)c1ccc(CCNC(=O)c2ccc(OCC3CCCO3)cc2)cc1` (centres undefined) gave 697 NFkB inh -8, Gli-Sufu antag -5, UPR CHOP act 0, UPR XBP1 act -3 and Jurkat NFkB inh -21.
Screening Cc1c(Cl)cccc1NC(=S)N=Nc1c(O)n(CN2CCOCC2)c2ccccc12 returned 697 NFkB inh -1, Gli-Sufu antag -8, CHOP inh 87*, UPR CHOP act 14, UPR XBP1 act 7 and Jurkat NFkB inh -4.
Screening COC(=O)COc1ccc(S(=O)(=O)NCc2ccc3c(c2)OCO3)cc1 returned 697 NFkB inh -4, Gli-Sufu antag -14, UPR CHOP act -2, UPR XBP1 act -3 and Jurkat NFkB inh -4.
For CC(=O)N1N=C(c2ccc(C)cc2)OC1c1ccc(C(C)C)cc1 (centres undefined) the results were 697 NFkB inh -114, Gli-Sufu antag -99, CHOP inh 61, UPR CHOP act 4, UPR XBP1 act 0 and Jurkat NFkB inh -119.
Screening CCc1nc(N(CC)CC)c2oc3ccccc3c2n1 returned 697 NFkB inh 0, Gli-Sufu antag -43, CHOP inh 91*, UPR CHOP act 1, UPR XBP1 act 4 and Jurkat NFkB inh 0.
C1CCC(C(CC2CCCCN2)C2CCCCC2)CC1 (centres undefined) was read as 697 NFkB inh 4, Gli-Sufu antag 1, CHOP inh 99*, UPR CHOP act 8, UPR XBP1 act 11 and Jurkat NFkB inh 33.
For COc1ccc(C(=O)NCCNC(=O)c2ccc(OC)cc2)cc1 the results were 697 NFkB inh 3, Gli-Sufu antag -3, UPR CHOP act -2, UPR XBP1 act -3 and Jurkat NFkB inh 6.
C=CCN=C1NN=C(c2cc(C)n(CCOC)c2C)CS1 was read as 697 NFkB inh -62, Gli-Sufu antag 58*, CHOP inh 80*, UPR CHOP act -10, UPR XBP1 act -7 and Jurkat NFkB inh -20.
O=C1Nc2ccc(Br)cc2C12NNc1ccccc1O2 (centres undefined) was read as 697 NFkB inh -4, Gli-Sufu antag 2, CHOP inh 105*, UPR CHOP act 2, UPR XBP1 act 9 and Jurkat NFkB inh -22.
Screening Cc1ccc(-c2nnn(CC(=O)N(CC3CCCO3)C(C(=O)NC3CCCC3)c3ccc(F)cc3)n2)o1 (centres undefined) returned 697 NFkB inh -3, Gli-Sufu antag 14, CHOP inh 80*, UPR CHOP act -1, UPR XBP1 act -3 and Jurkat NFkB inh 3.
For CCN(CC)S(=O)(=O)c1ccc(Cl)c(C(=O)Nc2ccc(Cl)cc2[N+](=O)[O-])c1 the results were 697 NFkB inh -5, Gli-Sufu antag 27, CHOP inh 79*, UPR CHOP act 6, UPR XBP1 act 1 and Jurkat NFkB inh 5.

Screens: PubChem BioAssay, several laboratories
